In ChEMBL document CHEMBL1122008, “Lipophilic 5'-(alkyl phosphate) esters of 1-beta-D-arabinofuranosylcytosine and its N4-acyl and 2,2'-anhydro-3'-O-acyl derivatives as potential prodrugs” (1982):

How the values were obtained:
Type in all cases: functional
B16 = test: Growth inhibition of B16 mouse melanoma cells in culture was determined; settings: read-out: ID50 (the source's name)
How it was run: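 B16 mouse melanoma monolayers in McCoy's 5A with 10% whole fetal calf serum, streptomycin and penicillin, 37 °C, 5% CO2. Drugs were dissolved in 0.05 M pH 7.4 potassium phosphate buffer or Me2SO and dosed at regularly spaced concentrations, generally 10^-7 to 10^-3 M. Cells were counted after 48 h; ID50 versus untreated controls was read from dose–response curves, triplicate.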

L1210 = test: Growth inhibition of cultured L1210 mouse leukemia cells was determined; settings: read-out: ID50 (the source's name)
How it was run: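 L1210 mouse leukemia cells in suspension in Eagle's MEM with 15% whole (non-dialyzed, non-heat-inactivated) fetal calf serum, antibiotics and 0.05 mM 2-mercaptoethanol, 37 °C, 5% CO2. Drugs in pH 7.4 phosphate buffer or Me2SO, generally 10^-7 to 10^-3 M. Coulter cell counts at 48 h; ID50 relative to untreated controls from dose–response curves, triplicate.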

Mus musculus [1] = test: Antitumor activity against L1210 leukemia in mice (Average 7-day weight change (%)) at the dose of 267 mg/kg
How it was run: (§1)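 Male B6D2F1J mice, groups of five to nine, inoculated ip with 10^5 L1210 cells on day 0. Drug treatment started day 1 on qd×5 or q4d(2,6) schedule. Vehicles: ara-C in sterile water; the n-butyl phosphate ester in 0.05 M pH 7.4 potassium phosphate buffer; others as suspensions in 0.4% Tween 80/0.5% low-density CMC/0.9% benzyl alcohol/0.9% saline. Mice weighed days 1 and 7; 7-day weight change given as g/mouse and %.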

Mus musculus [2] = test: Antitumor activity against L1210 leukemia in mice (Percent increase in life span.) at the dose of 200 mg/kg (mice surviving 20 or more days)
How it was run: (§2)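 Male B6D2F1J mice, groups of 5–9, inoculated ip with 10^5 L1210 cells on day 0. Dosing starts day 1 on a qd×5 or q4d(2,6) schedule. Vehicles are sterile water, pH 7.4 0.05 M potassium phosphate buffer, or 0.4% Tween 80/0.5% CMC/0.9% benzyl alcohol/0.9% saline. %ILS = (T/C − 1)×100 from median survival. Weights taken days 1 and 7.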

Mus musculus [3] = test: Antitumor activity against L1210 leukemia in mice (Average 7-day weight change (%)) at the dose of 200 mg/kg; how it was run: as §1
Mus musculus [4] = test: Antitumor activity against L1210 leukemia in mice (Average weight per mouse on day 1.) at the dose of 267 mg/kg
How it was run: (§3)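 Male B6D2F1J mice (5–9 per group) received 10^5 L1210 cells i.p. on day 0 and drug from day 1, given qd×5 or q4d(2,6). Vehicles were sterile water, 0.05 M potassium phosphate pH 7.4, or 0.4% Tween 80/0.5% CMC/0.9% benzyl alcohol/0.9% saline. Read-out is average body weight per mouse (g) on day 1.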

Mus musculus [5] = test: Antitumor activity against L1210 leukemia in mice (Average weight per mouse on day 1.) at the dose of 113 mg/kg; how it was run: as §3
Mus musculus [6] = test: Antitumor activity against L1210 leukemia in mice (Average 7-day weight change (%)) at the dose of 113 mg/kg; settings: dose 133 mg/kg; in the assay text read “133 mg/kg” for “113 mg/kg”; how it was run: as §1
Mus musculus [7] = test: Antitumor activity against L1210 leukemia in mice (Average 7-day weight change) at the dose of 267 mg/kg; how it was run: as §1
Mus musculus [8] = test: Antitumor activity against L1210 leukemia in mice (Average weight per mouse on day 1.) at the dose of 200 mg/kg; how it was run: as §3
Mus musculus [9] = test: Antitumor activity against L1210 leukemia in mice (Percent increase in life span.) at the dose of 113 mg/kg; how it was run: as §2
Mus musculus [10] = test: Antitumor activity against L1210 leukemia in mice (Percent increase in life span.) at the dose of 267 mg/kg (mice surviving 20 or more days); how it was run: as §2
Mus musculus [11] = test: Antitumor activity against L1210 leukemia in mice (Average 7-day weight change) at the dose of 113 mg/kg; how it was run: as §1
Mus musculus [12] = test: Antitumor activity against L1210 leukemia in mice (Average 7-day weight change) at the dose of 200 mg/kg; how it was run: as §1
Mus musculus [13] = test: Antitumor activity against L1210 leukemia in mice (Percent increase in life span.) at the dose of 115 mg/kg; how it was run: as §2
Mus musculus [14] = test: Antitumor activity against L1210 leukemia in mice (Average 7-day weight change) at the dose of 115 mg/kg; how it was run: as §1
Mus musculus [15] = test: Antitumor activity against L1210 leukemia in mice (Average weight per mouse on day 1.) at the dose of 230 mg/kg; how it was run: as §3
Mus musculus [16] = test: Antitumor activity against L1210 leukemia in mice (Average weight per mouse on day 1.) at the dose of 460 mg/kg; how it was run: as §3
Mus musculus [17] = test: Antitumor activity against L1210 leukemia in mice (Average 7-day weight change (%)) at the dose of 115 mg/kg; how it was run: as §1
Mus musculus [18] = test: Antitumor activity against L1210 leukemia in mice (Percent increase in life span.) at the dose of 460 mg/kg (mice surviving 20 or more days); how it was run: as §2
Mus musculus [19] = test: Antitumor activity against L1210 leukemia in mice (Average 7-day weight change (%)) at the dose of 230 mg/kg; how it was run: as §1
Mus musculus [20] = test: Antitumor activity against L1210 leukemia in mice (Average weight per mouse on day 1.) at the dose of 115 mg/kg; how it was run: as §3
Mus musculus [21] = test: Antitumor activity against L1210 leukemia in mice (Percent increase in life span.) at the dose of 230 mg/kg; how it was run: as §2
Mus musculus [22] = test: Antitumor activity against L1210 leukemia in mice (Average 7-day weight change) at the dose of 460 mg/kg; how it was run: as §1
Mus musculus [23] = test: Antitumor activity against L1210 leukemia in mice (Average 7-day weight change (%)) at the dose of 460 mg/kg; how it was run: as §1
Mus musculus [24] = test: Antitumor activity against L1210 leukemia in mice (Average 7-day weight change) at the dose of 230 mg/kg; how it was run: as §1
Mus musculus [25] = test: Antitumor activity against L1210 leukemia in mice (Average 7-day weight change) at the dose of 260 mg/kg; how it was run: as §1
Mus musculus [26] = test: Antitumor activity against L1210 leukemia in mice (Average 7-day weight change) at the dose of 390 mg/kg; how it was run: as §1
Mus musculus [27] = test: Antitumor activity against L1210 leukemia in mice (Average weight per mouse on day 1.) at the dose of 390 mg/kg; how it was run: as §3
Mus musculus [28] = test: Antitumor activity against L1210 leukemia in mice (Average 7-day weight change (%)) at the dose of 260 mg/kg; how it was run: as §1
Mus musculus [29] = test: Antitumor activity against L1210 leukemia in mice (Percent increase in life span.) at the dose of 130 mg/kg; how it was run: as §2
Mus musculus [30] = test: Antitumor activity against L1210 leukemia in mice (Average 7-day weight change (%)) at the dose of 130 mg/kg; how it was run: as §1
Mus musculus [31] = test: Antitumor activity against L1210 leukemia in mice (Average weight per mouse on day 1.) at the dose of 260 mg/kg; how it was run: as §3
Mus musculus [32] = test: Antitumor activity against L1210 leukemia in mice (Percent increase in life span.) at the dose of 260 mg/kg; how it was run: as §2
Mus musculus [33] = test: Antitumor activity against L1210 leukemia in mice (Percent increase in life span.) at the dose of 390 mg/kg; how it was run: as §2
Mus musculus [34] = test: Antitumor activity against L1210 leukemia in mice (Average weight per mouse on day 1.) at the dose of 130 mg/kg; how it was run: as §3
Mus musculus [35] = test: Antitumor activity against L1210 leukemia in mice (Average 7-day weight change (%)) at the dose of 390 mg/kg; how it was run: as §1
Mus musculus [36] = test: Antitumor activity against L1210 leukemia in mice (Average 7-day weight change) at the dose of 130 mg/kg; how it was run: as §1

Nc1ccn([C@@H]2O[C@H](COP(=O)(O)O)[C@@H](O)[C@H]2O)c(=O)n1
IC50 (B16): 1.5 µM | IC50 (L1210): 0.35 µM

CCCCCCCCCCCCCCCC(=O)O[C@H]1[C@@H]2Oc3nc(=N)ccn3[C@@H]2O[C@@H]1COP(=O)(O)OCCOCC
Weight change (Mus musculus [1]): -16% | ILS at 200 mg/kg (Mus musculus [2]): 137% | Weight change (Mus musculus [3]): -16% | Average weight (Mus musculus [4]): 24 g mouse-1 | Average weight (Mus musculus [5]): 24 g mouse-1 | Weight change (Mus musculus [6]): -11% | Weight change (Mus musculus [7]): -3.6 g mouse-1 | Average weight (Mus musculus [8]): 24.4 g mouse-1 | ILS at 113 mg/kg (Mus musculus [9]): 112% | ILS at 267 mg/kg (Mus musculus [10]): 150% | Weight change (Mus musculus [11]): -2.6 g mouse-1 | Weight change (Mus musculus [12]): -4 g mouse-1

CCCCCCOP(=O)(O)OC[C@H]1O[C@@H](n2ccc(N)nc2=O)[C@@H](O)[C@@H]1O
IC50 (L1210): 7.8 µM

CCCCCCCCCCCCCCCCOP(=O)(O)OC[C@H]1O[C@@H](n2ccc(N)nc2=O)[C@@H](O)[C@@H]1O
IC50 (L1210): 11 µM

Nc1ccn([C@@H]2O[C@H](COP(=O)(O)OCC(O)CO)[C@@H](O)[C@@H]2O)c(=O)n1 (stereo partly drawn)
IC50 (B16): 26 µM | IC50 (L1210): 0.65 µM

Nc1ccn([C@@H]2O[C@H](COP(=O)(O)OCC(O)COCc3ccccc3)[C@@H](O)[C@@H]2O)c(=O)n1 (stereo partly drawn)
IC50 (B16): 25 µM | IC50 (L1210): 1 µM

CCCCCCCCCCCCCCCC(=O)O[C@H]1[C@@H]2Oc3nc(=N)ccn3[C@@H]2O[C@@H]1COP(=O)(O)OCCCCCC
ILS at 115 mg/kg (Mus musculus [13]): 25% | Weight change (Mus musculus [14]): 2 g mouse-1 | Average weight (Mus musculus [15]): 22.2 g mouse-1 | Average weight (Mus musculus [16]): 19.8 g mouse-1 | Weight change (Mus musculus [17]): 10% | ILS at 460 mg/kg (Mus musculus [18]): 75% | Weight change (Mus musculus [19]): 8% | Average weight (Mus musculus [20]): 20.6 g mouse-1 | ILS at 230 mg/kg (Mus musculus [21]): 37% | Weight change (Mus musculus [22]): 2.8 g mouse-1 | Weight change (Mus musculus [23]): 14% | Weight change (Mus musculus [24]): 1.8 g mouse-1

CCOP(=O)(O)OC[C@H]1O[C@@H](n2ccc(N)nc2=O)[C@@H](O)[C@@H]1O
IC50 (B16): 70 µM | IC50 (L1210): 4 µM

CCCCCCCCCCCCCCCC(=O)O[C@H]1[C@@H]2Oc3nc(=N)ccn3[C@@H]2O[C@@H]1COP(=O)(O)OCCCC
Weight change (Mus musculus [25]): 0.9 g mouse-1 | Weight change (Mus musculus [26]): -1.6 g mouse-1 | Average weight (Mus musculus [27]): 24.5 g mouse-1 | Weight change (Mus musculus [28]): 4% | ILS at 130 mg/kg (Mus musculus [29]): 62% | Weight change (Mus musculus [30]): 4% | Average weight (Mus musculus [31]): 22.8 g mouse-1 | ILS at 260 mg/kg (Mus musculus [32]): 62% | ILS at 390 mg/kg (Mus musculus [33]): 74% | Average weight (Mus musculus [34]): 23 g mouse-1 | Weight change (Mus musculus [35]): -7% | Weight change (Mus musculus [36]): 0.9 g mouse-1

CCCCCCCCOP(=O)(O)OC[C@H]1O[C@@H](n2ccc(N)nc2=O)[C@@H](O)[C@@H]1O
IC50 (B16): 360 µM | IC50 (L1210): 11 µM
